In one assay the test system is Enterobacter cloacae. Briefly: Antibacterial activity against Enterobacter cloacae MA2646. The class given is functional.
The test system of assay [1] is Escherichia coli. The experiment in a line: Antibacterial activity against Escherichia coli H560. The format is functional. In a few lines:
(§1)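 Minimum inhibitory concentration measured by standard microtitration, run as part of a panel of 11 bacterial organisms.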

Assay [2] concerns Escherichia coli. Briefly: Antibacterial activity against Escherichia coli Vogel. The class given is functional. An outline of the steps:
as §1

The subject of assay [3] is Staphylococcus aureus. The experiment in a line: Antibacterial activity against Staphylococcus aureus UC76. The format is functional. An outline of the steps: as §1
The next assay concerns Providencia rettgeri. The experiment in a line: Antibacterial activity against Providencia rettgeri M1771. The class given is functional. An outline of the steps:
as §1

A further assay relates to Streptococcus pyogenes. Briefly: Antibacterial activity against Streptococcus pyogenes C203. The format is functional. In a few lines: as §1
For the next assay, the target named is DNA gyrase (Escherichia coli, UniProt P0AES4+P0AES6). The experiment in a line: 50% inhibitory concentration against DNA-gyrase. The class given is protein-complex assay.
The next assay has as its system Streptococcus pneumoniae. Briefly: Antibacterial activity against Streptococcus pneumoniae SV-1. The format is functional. In a few lines:
as §1

The subject of another assay is Enterococcus faecalis. Briefly: Antibacterial activity against Streptococcus faecalis MGH-2. The class given is functional. In a few lines:
as §1

A further assay deals with Klebsiella pneumoniae. The experiment in a line: Antibacterial activity against Klebsiella pneumoniae MGH-2. The class given is functional. An outline of the steps:
as §1

In another assay the test system is Pseudomonas aeruginosa. Briefly: Antibacterial activity against Pseudomonas aeruginosa UI-18. The format is functional. An outline of the steps: as §1
The test system of assay [4] is Staphylococcus aureus. The experiment in a line: Antibacterial activity against Staphylococcus aureus H-228. The class given is functional. In a few lines: as §1
In assay [5] the test system is Escherichia coli. The experiment in a line: Median protective dose against Escherichia coli, determined in acute, lethal systemic infection in female charles river CD-1 mice (sc). Particulars: read-out: PD50. The class given is functional. An outline of the steps:
(§2)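 Female Charles River CD-1 mice (18-22 g) were challenged intraperitoneally with about 100 median lethal doses in 0.5 mL 5% hog gastric mucin. Single compound doses in a twofold rising series were given in 0.5 mL at the time of challenge: sc as aqueous solution, po by gavage in 5% gum acacia. Groups of eight mice were used per dose. PD50 was estimated from survival percentages by log probit.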

In assay [6] the test system is Escherichia coli. Briefly: Median protective dose against Escherichia coli, determined in acute, lethal systemic infection in female charles river CD-1 mice (po). The format is functional. As to conditions: Escherichia coli, po; read-out: PD50. An outline of the steps:
as §2

Consider 8 compounds from ChEMBL document CHEMBL1124255, “7-substituted 5-amino-1-cyclopropyl-6,8-difluoro-1,4-dihydro-4-oxo-3- quinolinecarboxylic acids: synthesis and biological activity of a new class of quinolone antibacterials” (J Med Chem, 1988).

≈ marks a conversion by molar mass, not a printed value.

One may read the MIC as the smallest concentration in the dilution series that meets the test's criterion for growth inhibition. By IC50 is commonly meant the concentration at which inhibition is half-maximal.

As to `CN1CCN(c2c(F)c(N(C)C)c3c(=O)c(C(=O)O)cn(C4CC4)c3c2F)CC1`, the MIC with Enterobacter cloacae, in the assay on Escherichia coli [1], against Escherichia coli [2], against Staphylococcus aureus [3], against Providencia rettgeri and in the assay on Streptococcus pyogenes was greater than 25 µg/mL in each case. In addition, the minimal inhibitory concentration (MIC) in the assay with Streptococcus pneumoniae, in the assay with Enterococcus faecalis, against Klebsiella pneumoniae, against Pseudomonas aeruginosa and against Staphylococcus aureus [4] was greater than 25 µg/mL in each case. At DNA gyrase, the concentration for half-maximal inhibition (IC50) was greater than 492 µM.
As for `CN1CCN(c2c(F)c(N)c3c(=O)c(C(=O)O)cn(C4CC4)c3c2F)CC1`, the MIC against Enterobacter cloacae was 0.013 µg/mL (≈ 0.0344 µM); with Escherichia coli [1], 0.003 µg/mL (≈ 0.00793 µM); against Escherichia coli [2], 0.013 µg/mL (≈ 0.0344 µM); in the assay with Staphylococcus aureus [3], 0.025 µg/mL (≈ 0.0661 µM); in the assay with Providencia rettgeri it was 0.05 µg/mL (≈ 0.132 µM); against Streptococcus pyogenes it was 0.4 µg/mL (≈ 1.06 µM). Moreover, the minimal inhibitory concentration (MIC) was 0.2 µg/mL (≈ 0.529 µM) in the assay with Streptococcus pneumoniae; 0.1 µg/mL (≈ 0.264 µM) against Enterococcus faecalis; 0.013 µg/mL (≈ 0.0344 µM) in the assay with Klebsiella pneumoniae; 0.1 µg/mL (≈ 0.264 µM) with Pseudomonas aeruginosa; 0.05 µg/mL (≈ 0.132 µM) with Staphylococcus aureus [4]. On DNA gyrase, the IC50 was 7.4 µM. The ED50 turned out to be 1.1 mg/kg in the assay on Escherichia coli [5] and 2.2 mg/kg in the assay on Escherichia coli [6].
Take `CC1COc2c(N3CCN(C)CC3)c(F)cc3c(=O)c(C(=O)O)cn1c23` (stereo unspecified) [OFLOXACIN]: the MIC against Enterobacter cloacae amounted to 0.1 µg/mL (≈ 0.277 µM); in the assay on Escherichia coli [1] it was 0.1 µg/mL (≈ 0.277 µM); against Escherichia coli [2], 0.1 µg/mL (≈ 0.277 µM); against Staphylococcus aureus [3], 0.1 µg/mL (≈ 0.277 µM); with Providencia rettgeri, 0.1 µg/mL (≈ 0.277 µM); against Streptococcus pyogenes, 0.8 µg/mL (≈ 2.21 µM). For the same compound, the MIC in the assay with Streptococcus pneumoniae came to 0.8 µg/mL (≈ 2.21 µM); against Enterococcus faecalis, 0.8 µg/mL (≈ 2.21 µM); against Klebsiella pneumoniae, 0.1 µg/mL (≈ 0.277 µM); in the assay with Pseudomonas aeruginosa it was 0.4 µg/mL (≈ 1.11 µM); against Staphylococcus aureus [4] it was 0.4 µg/mL (≈ 1.11 µM). The figures for the ED50 in the assay on Escherichia coli [5] and in the assay on Escherichia coli [6] were 0.8 mg/kg and 2 mg/kg, respectively.
For `Nc1c(F)c(N2CCNCC2)c(F)c2c1c(=O)c(C(=O)O)cn2C1CC1`, the MIC with Enterobacter cloacae was 0.013 µg/mL (≈ 0.0357 µM); against Escherichia coli [1] it was 0.003 µg/mL (≈ 0.00823 µM); against Escherichia coli [2], 0.013 µg/mL (≈ 0.0357 µM); against Staphylococcus aureus [3], 0.013 µg/mL (≈ 0.0357 µM); in the assay with Providencia rettgeri, 0.05 µg/mL (≈ 0.137 µM); with Streptococcus pyogenes, 0.2 µg/mL (≈ 0.549 µM). The minimum inhibitory concentration (MIC) with Streptococcus pneumoniae is 0.05 µg/mL (≈ 0.137 µM); against Enterococcus faecalis, 0.05 µg/mL (≈ 0.137 µM); in the assay on Klebsiella pneumoniae it was 0.025 µg/mL (≈ 0.0686 µM); in the assay with Pseudomonas aeruginosa, 0.025 µg/mL (≈ 0.0686 µM); in the assay on Staphylococcus aureus [4] it was 0.05 µg/mL (≈ 0.137 µM). In addition, the IC50 against DNA gyrase was 7.68 µM. Moreover, the ED50 in the assay with Escherichia coli [5] worked out at 0.2 mg/kg; with Escherichia coli [6], 0.8 mg/kg.
In the case of `CNCC1CCN(c2c(F)c(N)c3c(=O)c(C(=O)O)cn(C4CC4)c3c2F)C1` (stereo unspecified), the minimal inhibitory concentration (MIC) was 0.05 µg/mL (≈ 0.127 µM) with Enterobacter cloacae; 0.003 µg/mL (≈ 0.00765 µM) in the assay with Escherichia coli [1]; 0.025 µg/mL (≈ 0.0637 µM) with Escherichia coli [2]; 0.006 µg/mL (≈ 0.0153 µM) in the assay with Staphylococcus aureus [3]; 0.2 µg/mL (≈ 0.51 µM) in the assay with Providencia rettgeri; 0.003 µg/mL (≈ 0.00765 µM) in the assay with Streptococcus pyogenes. Further, the minimal inhibitory concentration (MIC) is 0.003 µg/mL (≈ 0.00765 µM) with Streptococcus pneumoniae; 0.025 µg/mL (≈ 0.0637 µM) with Enterococcus faecalis; 0.05 µg/mL (≈ 0.127 µM) with Klebsiella pneumoniae; 0.4 µg/mL (≈ 1.02 µM) in the assay on Pseudomonas aeruginosa; 0.013 µg/mL (≈ 0.0331 µM) against Staphylococcus aureus [4]. On DNA gyrase, the IC50 was 7.65 µM. Moreover, the figures for the ED50 in the assay on Escherichia coli [5] and in the assay with Escherichia coli [6] were 0.8 mg/kg and 7.5 mg/kg, respectively.
Take `O=C(O)c1cn(C2CC2)c2cc(N3CCNCC3)c(F)cc2c1=O` [CIPROFLOXACIN]: the MIC in the assay with Escherichia coli [1] was 0.025 µg/mL (≈ 0.0754 µM); against Staphylococcus aureus [3] it was 0.2 µg/mL (≈ 0.604 µM); in the assay with Providencia rettgeri it was 0.1 µg/mL (≈ 0.302 µM); against Streptococcus pyogenes it was 0.8 µg/mL (≈ 2.41 µM); in the assay with Streptococcus pneumoniae, 1.6 µg/mL (≈ 4.83 µM); against Enterococcus faecalis, 0.8 µg/mL (≈ 2.41 µM). Moreover, the MIC in the assay on Klebsiella pneumoniae stood at 0.1 µg/mL (≈ 0.302 µM); with Pseudomonas aeruginosa, 0.4 µg/mL (≈ 1.21 µM); with Staphylococcus aureus [4], 3.1 µg/mL (≈ 9.36 µM). Besides, the ED50 in the assay on Escherichia coli [5] came out at 0.3 mg/kg; with Escherichia coli [6] it was 1.2 mg/kg.
On to `CCNCC1CCN(c2c(F)c(NC)c3c(=O)c(C(=O)O)cn(C4CC4)c3c2F)C1` (stereo unspecified), for which the MIC against Enterobacter cloacae was 0.4 µg/mL (≈ 0.951 µM); with Escherichia coli [1], 0.05 µg/mL (≈ 0.119 µM); in the assay on Escherichia coli [2], 0.2 µg/mL (≈ 0.476 µM); against Staphylococcus aureus [3], 0.025 µg/mL (≈ 0.0595 µM); with Providencia rettgeri, 1.6 µg/mL (≈ 3.81 µM); against Streptococcus pyogenes, 0.1 µg/mL (≈ 0.238 µM). For the same compound, the MIC was 0.025 µg/mL (≈ 0.0595 µM) in the assay on Streptococcus pneumoniae; 0.1 µg/mL (≈ 0.238 µM) in the assay with Enterococcus faecalis; 0.4 µg/mL (≈ 0.951 µM) in the assay on Klebsiella pneumoniae; 3.1 µg/mL (≈ 7.37 µM) in the assay on Pseudomonas aeruginosa; 0.025 µg/mL (≈ 0.0595 µM) with Staphylococcus aureus [4]. At DNA gyrase, the IC50 was 32.8 µM. The figures for the ED50 in the assay on Escherichia coli [5] and in the assay with Escherichia coli [6] were 5 mg/kg and 11 mg/kg, respectively.
Turning to `CC1COc2c(N3CCN(C)CC3)c(F)c(N)c3c(=O)c(C(=O)O)cn1c23` (stereo unspecified), the MIC stood at 0.8 µg/mL (≈ 2.13 µM) against Enterobacter cloacae; 0.1 µg/mL (≈ 0.266 µM) in the assay with Escherichia coli [1]; 0.2 µg/mL (≈ 0.531 µM) against Escherichia coli [2]; 0.2 µg/mL (≈ 0.531 µM) against Staphylococcus aureus [3]; 1.6 µg/mL (≈ 4.25 µM) with Providencia rettgeri; 3.1 µg/mL (≈ 8.24 µM) in the assay with Streptococcus pyogenes. For the same compound, the MIC against Streptococcus pneumoniae is 3.1 µg/mL (≈ 8.24 µM); against Enterococcus faecalis, 1.6 µg/mL (≈ 4.25 µM); against Klebsiella pneumoniae, 0.4 µg/mL (≈ 1.06 µM); against Pseudomonas aeruginosa, 0.8 µg/mL (≈ 2.13 µM); against Staphylococcus aureus [4], 0.8 µg/mL (≈ 2.13 µM). For the same compound, the concentration for half-maximal inhibition (IC50) against DNA gyrase was 69.1 µM. Besides, the ED50 in the assay with Escherichia coli [5] came to 4.6 mg/kg; with Escherichia coli [6], 7.5 mg/kg.
